We go through 14 compounds from ChEMBL document CHEMBL3108749, “Discovery of a non-estrogenic irreversible inhibitor of 17β-hydroxysteroid dehydrogenase type 1 from 3-substituted-16β-(m-carbamoylbenzyl)-estradiol derivatives” (J Med Chem, 2014).

For experiment [1], the system named is MCF7. The experiment is described as follows: Cytotoxicity against human estrogen-starved estrogen-sensitive MCF7 cells assessed as cell growth at 1 uM after 7 days by MTS assay relative to control. As to conditions: MCF7, 168 h, read-out: Activity. The class given is functional. Summed up: (§1)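 MCF-7 (DMEM-F12) or T-47D (RPMI) cells are kept in medium with insulin (50 ng/mL) and 5% dextran-coated charcoal-treated FBS, seeded at 3000 cells/well. After 48 h, medium is replaced with medium containing compound, renewed every two days, and cells grow seven days. Growth is read by CellTiter 96 aqueous (MTS) assay as % proliferation vs basal control (0%). Scored −/+/++/+++ bands.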
Background: Tetrazolium dyes change colour on reduction, which living cells bring about.

Experiment [2] concerns MCF7. The experiment is described as follows: Cytotoxicity against human estrogen-starved estrogen-sensitive MCF7 cells assessed as cell growth at 0.1 uM after 7 days by MTS assay relative to control. The class given is functional. As to conditions: MCF7, 168 h, read-out: Activity. Summed up: as §1
Experiment [3] addresses T1, 17-beta-hydroxysteroid dehydrogenase type 1 (Homo sapiens) (UniProt P14061).
T1 sequence (whole entry): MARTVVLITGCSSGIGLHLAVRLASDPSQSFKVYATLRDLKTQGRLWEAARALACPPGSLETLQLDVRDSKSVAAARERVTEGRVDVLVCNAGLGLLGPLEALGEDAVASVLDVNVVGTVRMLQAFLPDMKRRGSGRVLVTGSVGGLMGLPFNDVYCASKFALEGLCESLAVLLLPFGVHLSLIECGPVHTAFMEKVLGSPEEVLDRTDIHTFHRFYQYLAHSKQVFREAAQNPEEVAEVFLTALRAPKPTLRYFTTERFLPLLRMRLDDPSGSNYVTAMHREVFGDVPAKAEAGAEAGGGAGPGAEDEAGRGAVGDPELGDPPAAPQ
As to the kind of experiment: Inhibition of 17-beta HSD1 in human T47D cells assessed as transformation of [14C]E1 to [14C]E2 at 0.1 uM after 24 hrs by thin layer chromatography. In kind it is cell-based. The method, boiled down:
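T-47D cells (endogenous 17β-HSD1) are seeded at 3000 cells/well in RPMI with insulin (50 ng/mL) and 5% charcoal-stripped FBS. After 24 h, compound (from EtOH stock, 0.1 μM final) is added with [14C]-E1 (60 nM) for 24 h. Steroids are extracted into diethyl ether, separated by silica TLC (toluene/acetone 4:1) and quantified. Mean ± SD of ≥2 independent experiments in triplicate.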

For `CN(C)C(=O)c1ccc2c(c1)CC[C@@H]1[C@@H]2CC[C@]2(C)[C@@H](O)[C@@H](Cc3cccc(C(N)=O)c3)C[C@@H]12`, the percent proliferation above basal control at 1 µM in experiment [1] came out at 15%. Also, the percent proliferation above basal control at 0.1 µM in experiment [2] worked out at 5%. In addition, the inhibition (as a rule, the drop in the measured response relative to a control, in per cent) in experiment [3] turned out to be 1%.
Consider `CCCN(CC)C(=O)c1ccc2c(c1)CC[C@@H]1[C@@H]2CC[C@]2(C)[C@@H](O)[C@@H](Cc3cccc(C(N)=O)c3)C[C@@H]12`, for which, in experiment [1], the percent proliferation above basal control at 1 µM amounted to 0%. Moreover, the percent proliferation above basal control at 0.1 µM in experiment [2] worked out at 0%. The inhibition in experiment [3] was 10%.
In the case of `C[C@]12CC[C@@H]3c4ccc(F)cc4CC[C@H]3[C@@H]1C[C@H](Cc1cccc(C(N)=O)c1)[C@@H]2O`, the percent proliferation above basal control at 1 µM in experiment [1] is 5%. Besides, in experiment [2], the percent proliferation above basal control at 0.1 µM came out at 0%. Further, the inhibition in experiment [3] was 10%.
Turning to `C[C@]12CC[C@@H]3c4ccc(CN)cc4CC[C@H]3[C@@H]1C[C@H](Cc1cccc(C(N)=O)c1)[C@@H]2O`, in experiment [1], the percent proliferation above basal control at 1 µM was above 30%. Further, the percent proliferation above basal control at 0.1 µM in experiment [2] was above 30%. In addition, the inhibition in experiment [3] turned out to be 44%.
With `C[C@]12CC[C@@H]3c4ccc(N)cc4CC[C@H]3[C@@H]1C[C@H](Cc1cccc(C(N)=O)c1)[C@@H]2O`, the percent proliferation above basal control at 1 µM in experiment [1] is 5%. Further, the percent proliferation above basal control at 0.1 µM in experiment [2] was 0%. Besides, the inhibition in experiment [3] turned out to be 31%.
Turning to `CNC(=O)Cc1ccc2c(c1)CC[C@@H]1[C@@H]2CC[C@]2(C)[C@@H](O)[C@@H](Cc3cccc(C(N)=O)c3)C[C@@H]12`, in experiment [1], the percent proliferation above basal control at 1 µM amounted to 0%. Besides, the percent proliferation above basal control at 0.1 µM in experiment [2] is 0%. Further, in experiment [3], the inhibition worked out at 11%.
For `CN(C)Cc1ccc2c(c1)CC[C@@H]1[C@@H]2CC[C@]2(C)[C@@H](O)[C@@H](Cc3cccc(C(N)=O)c3)C[C@@H]12`, the percent proliferation above basal control at 1 µM in experiment [1] amounted to 0%. Also, in experiment [2], the percent proliferation above basal control at 0.1 µM is 0%. Further, the inhibition in experiment [3] amounted to 19%.
On to `CCCN(CC)Cc1ccc2c(c1)CC[C@@H]1[C@@H]2CC[C@]2(C)[C@@H](O)[C@@H](Cc3cccc(C(N)=O)c3)C[C@@H]12`, for which the percent proliferation above basal control at 1 µM in experiment [1] amounted to 0%. In addition, the percent proliferation above basal control at 0.1 µM in experiment [2] came to 0%. In addition, in experiment [3], the inhibition came to 14%.
Regarding `C[C@]12CC[C@@H]3c4ccc(C(N)=O)cc4CC[C@H]3[C@@H]1C[C@H](Cc1cccc(C(N)=O)c1)[C@@H]2O`, the percent proliferation above basal control at 1 µM in experiment [1] came out at 15%. In addition, the percent proliferation above basal control at 0.1 µM in experiment [2] stood at 0%. Moreover, in experiment [3], the inhibition is 2%.
Take `CCc1ccc2c(c1)CC[C@@H]1[C@@H]2CC[C@]2(C)[C@@H](O)[C@@H](Cc3cccc(C(N)=O)c3)C[C@@H]12`: the percent proliferation above basal control at 1 µM in experiment [1] was determined as 0%. Moreover, the percent proliferation above basal control at 0.1 µM in experiment [2] came out at 0%. In experiment [3], the inhibition was found to be 6%.
Take `C[C@]12CC[C@@H]3c4ccc(CCO)cc4CC[C@H]3[C@@H]1C[C@H](Cc1cccc(C(N)=O)c1)[C@@H]2O`: the percent proliferation above basal control at 1 µM in experiment [1] is 5%. Moreover, in experiment [2], the percent proliferation above basal control at 0.1 µM stood at 5%. The inhibition in experiment [3] was 18%.
For the compound `C[C@]12CC[C@@H]3c4ccc(CN5CCCC5)cc4CC[C@H]3[C@@H]1C[C@H](Cc1cccc(C(N)=O)c1)[C@@H]2O`, the percent proliferation above basal control at 1 µM in experiment [1] stood at 5%. Moreover, in experiment [2], the percent proliferation above basal control at 0.1 µM turned out to be 0%. In addition, the inhibition in experiment [3] stood at 10%.
For `C[C@]12CC[C@@H]3c4ccc(CC(=O)O)cc4CC[C@H]3[C@@H]1C[C@H](Cc1cccc(C(N)=O)c1)[C@@H]2O` the same measures were 5%, 0% and 7%.
`C[C@]12CC[C@@H]3c4ccc(CO)cc4CC[C@H]3[C@@H]1C[C@H](Cc1cccc(C(N)=O)c1)[C@@H]2O`: the percent proliferation above basal control at 1 µM in experiment [1] stood at 5%. The percent proliferation above basal control at 0.1 µM in experiment [2] worked out at 0%.
